We go through 11 molecules from paper PMC9037807 (RSC Advances, 2021).

In one experiment the target is T1, ovine COX-1 (Ovis aries, UniProt P05979).
T1 sequence (P05979 25-600): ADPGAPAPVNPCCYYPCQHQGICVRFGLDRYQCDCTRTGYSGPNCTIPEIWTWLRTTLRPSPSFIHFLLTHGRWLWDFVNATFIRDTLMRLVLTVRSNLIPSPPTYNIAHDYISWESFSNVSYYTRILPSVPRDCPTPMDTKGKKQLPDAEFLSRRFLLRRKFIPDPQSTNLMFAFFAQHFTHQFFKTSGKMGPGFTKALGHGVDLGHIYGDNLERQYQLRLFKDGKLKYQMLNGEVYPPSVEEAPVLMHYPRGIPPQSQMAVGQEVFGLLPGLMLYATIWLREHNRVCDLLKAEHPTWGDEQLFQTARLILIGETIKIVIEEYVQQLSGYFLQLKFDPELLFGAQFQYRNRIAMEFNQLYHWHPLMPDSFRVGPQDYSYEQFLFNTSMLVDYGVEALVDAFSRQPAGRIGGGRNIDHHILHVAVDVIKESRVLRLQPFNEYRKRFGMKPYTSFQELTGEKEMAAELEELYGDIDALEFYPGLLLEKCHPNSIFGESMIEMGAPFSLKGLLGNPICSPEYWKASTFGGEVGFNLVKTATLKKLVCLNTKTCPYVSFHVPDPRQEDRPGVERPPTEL
Nature of the experiment: In vitro cyclooxygenase. In kind it is biochemical.

The target of the next experiment is T2, ovine COX-2 (Ovis aries, UniProt P79208).
T2 sequence (P79208 17-603): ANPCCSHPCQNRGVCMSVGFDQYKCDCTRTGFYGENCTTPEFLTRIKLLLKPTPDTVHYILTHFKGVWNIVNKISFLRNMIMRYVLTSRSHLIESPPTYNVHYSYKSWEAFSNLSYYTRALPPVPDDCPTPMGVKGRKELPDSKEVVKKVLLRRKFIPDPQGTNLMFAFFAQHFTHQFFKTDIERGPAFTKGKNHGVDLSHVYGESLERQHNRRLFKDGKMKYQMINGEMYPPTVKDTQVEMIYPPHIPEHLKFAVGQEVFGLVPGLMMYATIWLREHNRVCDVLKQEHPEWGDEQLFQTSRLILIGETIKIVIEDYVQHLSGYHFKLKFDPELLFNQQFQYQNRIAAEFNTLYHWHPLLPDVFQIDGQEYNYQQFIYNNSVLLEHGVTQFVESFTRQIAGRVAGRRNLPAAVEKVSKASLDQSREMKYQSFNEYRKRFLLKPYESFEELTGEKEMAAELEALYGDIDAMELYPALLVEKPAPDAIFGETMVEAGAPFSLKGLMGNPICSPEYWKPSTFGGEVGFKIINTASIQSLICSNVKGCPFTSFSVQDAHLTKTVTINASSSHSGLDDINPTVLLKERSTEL
Nature of the experiment: In vitro cyclooxygenase. Particulars: for Selectivity index (SI): COX-1 IC50/COX-2 IC50. The experiment is classed as biochemical.

Experiment [1] deals with carrageenan-induced rat paw edema. The experiment can be described thus: Carrageenan-induced rat paw edema model. The experiment is classed as in vivo. To be noted: 10 mg kg−1 po, n = 4; for Edema inhibition %, 1 h / Edema thickness ± SEM, 1 h: 1 h after carrageenan injection; for Edema inhibition %, 3 h / Edema thickness ± SEM, 3 h: 3 h after carrageenan injection; for Edema inhibition %, 6 h / Edema thickness ± SEM, 6 h: 6 h after carrageenan injection. The method in brief:
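Rats were dosed orally with test compound (10 mg kg−1) in 5% aqueous DMSO (v/v). […] Thirty minutes after dosing, 0.02 ml of 1% carrageenan was injected sub-plantar. Paw thickness was measured 1, 3 and 6 h after injection, and edema inhibition % was calculated from paw thickness.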
On the technique in general: In the carrageenan paw model, swelling and tenderness develop within hours.

Molecule `CS(=O)(=O)c1ccc(-c2nc3ccccc3n2CC(=O)N/N=C/c2ccccc2)cc1` [11a, (E)-N′-Benzylidene-2-(2-(4-(methylsulfonyl)phenyl)-1H-benzo[d]imidazol-1-yl) acetohydrazide] came in with an IC50 against ovine COX-1 of 9.87 µM. Further, at ovine COX-2, the IC50 amounted to 190 nM and the “Selectivity index (SI)” value was 52. Moreover, in experiment [1], the “Edema inhibition %, 1 h” value was determined as 60%; the “Edema thickness ± SEM, 1 h” value is given as 1.048 ± 0.027 mm; the “Edema inhibition %, 3 h” value was found to be 64%; the “Edema thickness ± SEM, 3 h” value amounted to 0.812 ± 0.037 mm. In experiment [1], the “Edema inhibition %, 6 h” value came to 69% and the “Edema thickness ± SEM, 6 h” value turned out to be 0.578 ± 0.049 mm.

For `COc1ccc(/C=N/NC(=O)Cn2c(-c3ccc(S(C)(=O)=O)cc3)nc3ccccc32)cc1` [11c, (E)-N′-(4-Methoxybenzylidene)-2-(2-(4-(methylsulfonyl)phenyl)-1H-benzo[d]imidazol-1-yl) acetohydrazide], at ovine COX-1, the concentration for half-maximal inhibition (IC50) was 11.3 µM. At ovine COX-2, the IC50 amounted to 110 nM and the “Selectivity index (SI)” value was found to be 103. In addition, in experiment [1], the “Edema inhibition %, 1 h” value came out at 81%; the “Edema thickness ± SEM, 1 h” value came to 0.487 ± 0.019 mm; the “Edema inhibition %, 3 h” value is listed as 92%; the “Edema thickness ± SEM, 3 h” value was determined as 0.181 ± 0.013 mm. In experiment [1], the “Edema inhibition %, 6 h” value is listed as 93% and the “Edema thickness ± SEM, 6 h” value turned out to be 0.130 ± 0.010 mm.

Turning to `CS(=O)(=O)c1ccc(-c2nc3ccccc3n2CC(=O)N/N=C/c2ccc(F)cc2)cc1` [11d, (E)-N′-(4-Fluorobenzylidene)-2-(2-(4-(methylsulfonyl)phenyl)-1H-benzo[d]imidazol-1-yl) acetohydrazide], on ovine COX-1, the IC50 was 10.2 µM. Also, at ovine COX-2, the half-inhibitory concentration (IC50) turned out to be 120 nM and the “Selectivity index (SI)” value is 85. For the same molecule, in experiment [1], the “Edema inhibition %, 3 h” value turned out to be 81%; the “Edema thickness ± SEM, 3 h” value turned out to be 0.427 ± 0.017 mm; the “Edema inhibition %, 6 h” value is 90%; the “Edema thickness ± SEM, 6 h” value was 0.183 ± 0.014 mm.

Consider `CS(=O)(=O)c1ccc(-c2nc3cc(Cl)ccc3n2CC(=O)N/N=C/c2ccc(Cl)cc2)cc1` [11f, (E)-N′-(4-Chlorobenzylidene)-2-(5-chloro-2-(4-(methylsulfonyl)phenyl)-1H-benzo[d]imidazol-1-yl) acetohydrazide], for which, on ovine COX-1, 10.2 µM corresponded to half-maximal inhibition (IC50). Also, at ovine COX-2, the IC50 was 130 nM and the “Selectivity index (SI)” value came out at 79. Further, in experiment [1], the “Edema inhibition %, 1 h” value is reported as 78%; the “Edema thickness ± SEM, 1 h” value is listed as 0.577 ± 0.020 mm; the “Edema inhibition %, 3 h” value worked out at 80%; the “Edema thickness ± SEM, 3 h” value stood at 0.449 ± 0.008 mm. Moreover, in experiment [1], the “Edema inhibition %, 6 h” value is on record as 90% and the “Edema thickness ± SEM, 6 h” value was determined as 0.191 ± 0.011 mm.

Turning to `COc1ccc(/C=N/NC(=O)Cn2c(-c3ccc(S(C)(=O)=O)cc3)nc3cc(Cl)ccc32)cc1` [11g, (E)-N′-(4-Methoxybenzylidene)-2-(5-chloro-2-(4-(methylsulfonyl)phenyl)-1H-benzo[d]imidazol-1-yl) acetohydrazide], 8.74 µM corresponded to half-maximal inhibition against ovine COX-1 (IC50). Besides, on ovine COX-2, half-maximal inhibition (IC50) was put at 130 nM and the “Selectivity index (SI)” value was 67. In experiment [1], the “Edema inhibition %, 1 h” value was found to be 61%; the “Edema thickness ± SEM, 1 h” value was found to be 1.017 ± 0.007 mm; the “Edema inhibition %, 3 h” value is on record as 65%; the “Edema thickness ± SEM, 3 h” value stood at 0.785 ± 0.018 mm. In experiment [1], the “Edema inhibition %, 6 h” value turned out to be 78% and the “Edema thickness ± SEM, 6 h” value is reported as 0.410 ± 0.018 mm.

As to `CS(=O)(=O)c1ccc(-c2nc3cc(Cl)ccc3n2CC(=O)N/N=C/c2ccc(F)cc2)cc1` [11h, (E)-N′-(4-Fluorobenzylidene)-2-(5-chloro-2-(4-(methylsulfonyl)phenyl)-1H-benzo[d]imidazol-1-yl) acetohydrazide], inhibition against ovine COX-1 was half-maximal at 7.98 µM (IC50). At ovine COX-2, the IC50 came out at 220 nM and the “Selectivity index (SI)” value turned out to be 36. Moreover, in experiment [1], the “Edema inhibition %, 1 h” value was 50%; the “Edema thickness ± SEM, 1 h” value is listed as 1.30 ± 0.079 mm; the “Edema inhibition %, 3 h” value stood at 52%; the “Edema thickness ± SEM, 3 h” value is listed as 1.063 ± 0.020 mm. For the same molecule, in experiment [1], the “Edema inhibition %, 6 h” value stood at 60% and the “Edema thickness ± SEM, 6 h” value is on record as 0.754 ± 0.026 mm.

`Cc1ccc2c(c1)nc(-c1ccc(S(C)(=O)=O)cc1)n2CC(=O)N/N=C/c1ccc(Cl)cc1` [11j, (E)-N′-(4-Chlorobenzylidene)-2-(5-methyl-2-(4-(methylsulfonyl)phenyl)-1H-benzo[d]imidazol-1-yl) acetohydrazide]: the IC50 against ovine COX-1 came out at 11.2 µM. Also, on ovine COX-2, the IC50 was found to be 110 nM and the “Selectivity index (SI)” value is listed as 102. Also, in experiment [1], the “Edema inhibition %, 1 h” value turned out to be 81%; the “Edema thickness ± SEM, 1 h” value was determined as 0.505 ± 0.022 mm; the “Edema inhibition %, 3 h” value is on record as 91%; the “Edema thickness ± SEM, 3 h” value amounted to 0.194 ± 0.018 mm. In experiment [1], the “Edema inhibition %, 6 h” value is 93% and the “Edema thickness ± SEM, 6 h” value was determined as 0.129 ± 0.008 mm.

At ovine COX-1, `Cc1ccc2c(c1)nc(-c1ccc(S(C)(=O)=O)cc1)n2CC(=O)N/N=C/c1ccc(F)cc1` [11l, (E)-N′-(4-Fluorobenzylidene)-2-(5-methyl-2-(4-(methylsulfonyl)phenyl)-1H-benzo[d]imidazol-1-yl) acetohydrazide] gave an IC50 of 7.96 µM. Further, at ovine COX-2, the IC50 came out at 340 nM and the “Selectivity index (SI)” value amounted to 23. In experiment [1], the “Edema inhibition %, 1 h” value stood at 47%; the “Edema thickness ± SEM, 1 h” value is on record as 1.378 ± 0.009 mm; the “Edema inhibition %, 3 h” value is given as 51%; the “Edema thickness ± SEM, 3 h” value is recorded as 1.102 ± 0.086 mm. Moreover, in experiment [1], the “Edema inhibition %, 6 h” value came to 55% and the “Edema thickness ± SEM, 6 h” value stood at 0.860 ± 0.010 mm.

Molecule `C/C(=N\NC(=O)Cn1c(-c2ccc(S(C)(=O)=O)cc2)nc2ccccc21)c1ccccc1` [12a, (E)-2-(2-(4-(Methylsulfonyl)phenyl)-1H-benzo[d]imidazol-1-yl)-N′-(1-phenylethylidene) acetohydrazide] returned an IC50 against ovine COX-1 of 8.97 µM. In addition, at ovine COX-2, half-maximal inhibition (IC50) was put at 280 nM and the “Selectivity index (SI)” value turned out to be 32. Besides, in experiment [1], the “Edema inhibition %, 1 h” value amounted to 50%; the “Edema thickness ± SEM, 1 h” value stood at 1.308 ± 0.101 mm; the “Edema inhibition %, 3 h” value is listed as 54%; the “Edema thickness ± SEM, 3 h” value is on record as 1.017 ± 0.024 mm. Moreover, in experiment [1], the “Edema inhibition %, 6 h” value is 60% and the “Edema thickness ± SEM, 6 h” value worked out at 0.766 ± 0.006 mm.

In turn, `C/C(=N\NC(=O)Cn1c(-c2ccc(S(C)(=O)=O)cc2)nc2ccccc21)c1ccc(Cl)cc1` [12b, (E)-N′-(1-(4-Chlorophenyl)ethylidene)-2-(2-(4-(methylsulfonyl)phenyl)-1H-benzo[d]imidazol-1-yl) acetohydrazide] displayed an IC50 at ovine COX-1 of 12.5 µM. For the same molecule, on ovine COX-2, the midpoint of inhibition, the IC50, lay at 100 nM and the “Selectivity index (SI)” value worked out at 125. Besides, in experiment [1], the “Edema inhibition %, 1 h” value is reported as 80%; the “Edema thickness ± SEM, 1 h” value was determined as 0.522 ± 0.009 mm; the “Edema inhibition %, 3 h” value is 89%; the “Edema thickness ± SEM, 3 h” value worked out at 0.240 ± 0.014 mm. In addition, in experiment [1], the “Edema inhibition %, 6 h” value worked out at 95% and the “Edema thickness ± SEM, 6 h” value is on record as 0.104 ± 0.005 mm.

On to `C/C(=N\NC(=O)Cn1c(-c2ccc(S(C)(=O)=O)cc2)nc2cc(C)ccc21)c1ccc(Cl)cc1` [12f, (E)-N′-(1-(4-Chlorophenyl)ethylidene)-2-(5-methyl-2-(4-(methylsulfonyl)phenyl)-1H-benzo[d]imidazol-1-yl) acetohydrazide], for which inhibition against ovine COX-1 was half-maximal at 10.9 µM (IC50). Besides, on ovine COX-2, the IC50 amounted to 190 nM and the “Selectivity index (SI)” value is given as 57. For the same molecule, in experiment [1], the “Edema inhibition %, 1 h” value is listed as 60%; the “Edema thickness ± SEM, 1 h” value stood at 1.038 ± 0.014 mm; the “Edema inhibition %, 3 h” value came out at 64%; the “Edema thickness ± SEM, 3 h” value is on record as 0.801 ± 0.013 mm. Further, in experiment [1], the “Edema inhibition %, 6 h” value is 70% and the “Edema thickness ± SEM, 6 h” value was found to be 0.563 ± 0.012 mm.

By IC50 is commonly meant the concentration at which inhibition is half-maximal. Lower therefore signals inhibition by little substance.
